Broadly, the IC50 is the concentration that inhibits the measured activity by half.

Results on nine compounds are retold here after paper PMC7108934 (ChemPlusChem, 2019).

For data set [1], the system named is A549 cells (human lung carcinoma). Kind of data set: MTT cytotoxicity assay, A549. Format: cell-based. The conditions noted are these: read-out: (IC50 ± SD) A549. In general terms: Formazan colour is commonly taken as a measure of viable cells.
Data set [2] has as its system SKOV3 cells (human ovarian carcinoma). Kind of data set: MTT cytotoxicity assay, SKOV3. Format: cell-based. The conditions noted are these: read-out: (IC50 ± SD) SKOV3, at least 72 h incubation, mean ± SD. The procedure, abridged:
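Cells were grown in RPMI 1640 with 10% FBS and 1% penicillin-streptomycin at 37 °C, humidified CO2. They were seeded at 0.8 × 10^4 cells/well and allowed 24 h recovery. Test compound was added at 1–100 μM in triplicate for at least 72 h. Medium was replaced with 0.5 mg/mL MTT for 3 h at room temperature, and formazan was dissolved in DMSO. Absorbance was read at 490 nm. IC50 came from curve fitting, reported as mean ± SD.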

In another data set the test system is SKOV3 cells. The experiment in a line: Intracellular ROS determination. Format: cell-based, human. The following applies: SKOV3, 1000 μM, positive control. The procedure, abridged:
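SKOV3 single-cell suspension (300 × 10^3) was exposed to test compound at 10, 20 or 40 μM for 2 h at 37 °C; untreated cells served as negative control. Cells were washed and loaded with DCFH-DA in phenol red-free RPMI for 1 h at 37 °C. The positive control got H2O2 (1000 μM) for a further 20 min. At least 15000 events were acquired by flow cytometry. ROS is reported as MFI divided by the untreated MFI0.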

The test system of another data set is MCF-7 cells. Kind of data set: Comet assay. Format: cell-based, human. The conditions noted are these: MCF-7, 1 μM, positive control, versus untreated cells. The procedure, abridged: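 Alkaline comet assay on MCF-7 cells (5 × 10^5). Cells got test compound at 10 or 50 μM, doxorubicin at 1 μM as positive control, or no treatment, for 20 min at 37 °C in 5% CO2. Cells were embedded in LMPA over NMPA-coated slides, lysed cold overnight and held 40 min in alkaline buffer. Slides were electrophoresed at 24 V/300 mA, neutralised at pH 7.4, ethanol-dehydrated, PI-stained (50 μg/ml) and imaged by fluorescence microscopy at 20×.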

Setting [3] is: MTT, at least 72 h incubation, mean ± SD.

The structures appear in SMILES notation. Where two headings read alike, the source gives them in different places.

As to `N.N.[Cl][Pt][Cl]` [Cisplatin, reference compound], the 50% inhibitory concentration (IC50) in data set [1] (setting [3]) turned out to be 9.71 ± 1.7 µM; in data set [2] it was 14.5 ± 1.54 µM.

For `OO` [Complex H2O2, H2O2], the ROS induction entry in the data set on SKOV3 cells is recorded as “could induce ROS production within 20 minutes”.

On to `C=CCP(c1ccccc1)c1ccccc1` [PPh2allyl, allyldiphenylphosphine], for which, in data set [1] (setting [3]), the IC50 was greater than 100 µM.

Turning to `Sc1nc2ccccc2[nH]1` [Sbi, benzimidazole-2-thiol], the IC50 in data set [1] (Homo sapiens, A549, 72 h) was greater than 100 µM.

For the compound `Sc1nc2ccccc2s1` [Sbt, benzothiazole-2-thiol], the half-inhibitory concentration (IC50) in data set [1] (Homo sapiens, A549, 72 h) is greater than 100 µM.

Take `Sc1ccccn1` [Spy, pyridine-2-thiol]: the IC50 in data set [1] (Homo sapiens, A549, 72 h) is greater than 100 µM.

Consider `FC(F)(F)c1ccc(S)nc1` [Spy-5-CF3, 5-(trifluoromethyl)-pyridine-2-thiol], for which the concentration for half-maximal inhibition (IC50) in data set [1] (Homo sapiens, A549, 72 h) was greater than 100 µM.

In the case of `Sc1ncccn1` [SpyN, pyrimidine-2-thiol], the concentration for half-maximal inhibition (IC50) in data set [1] (Homo sapiens, A549, 72 h) was greater than 100 µM.

Take `COc1cccc2c1C(=O)c1c(O)c3c(c(O)c1C2=O)C[C@@](O)(C(=O)CO)C[C@@H]3O[C@H]1C[C@H](N)[C@H](O)[C@H](C)O1` [doxorubicin]: in the data set with MCF-7 cells, the “percentage of degraded DNA in the tail” value is “remarkably increase”.
